Assay results published in ChEMBL document CHEMBL3792366, “Role of disulfide linkage in action of bis(dialkylaminethiocarbonyl)disulfides as potent double-Edged microbicidal spermicide: Design, synthesis and biology” (Eur J Med Chem, 2016).
In brackets after ≈: the same amount, converted by molar mass.

Legend:
[1] = Spermicidal activity in human sperms assessed as motility measured within 30 secs by phase contrast microscopy; type: functional, Sperm
Procedure, shortened: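 Liquefied human semen (0.05 mL) was added to 0.25 mL test solution and vortexed 10 s at low speed. Motile sperm were scored visually under phase contrast in five fields within 30 s; assays in triplicate; MEC = minimum effective concentration.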

Trichomonas vaginalis [2] = assay: Antitrichomonas activity against metronidazole-resistant trophozoite stage of Trichomonas vaginalis ATCC 50143 assessed as cell viability under anaerobic condition after 48 hrs by trypan blue exclusion assay; type: functional; settings: ATCC 50143, 48 h
Procedure, shortened: (§1)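 Log-phase T. vaginalis grown in TYM with 10% FCS, vitamin mix and penicillin/streptomycin at 37 °C. Compounds were made as 100 µg/mL DMSO stocks and serially diluted in TYM down to 0.1 µg/mL; DMSO/TYM served as vehicle. Parasites were incubated anaerobically at 37 °C, and viability was checked by trypan blue exclusion from 3 to 48 h. MIC = lowest concentration killing all cells by 48 h; each test was repeated three times.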

Trichomonas vaginalis [3] = assay: Antitrichomonas activity against trophozoite stage of Trichomonas vaginalis clinical isolate assessed as cell viability under anaerobic condition after 48 hrs by trypan blue exclusion assay; type: functional; procedure, shortened: as §1
Sporothrix schenckii = assay: Antifungal activity against Sporothrix schenckii after 48 hrs by broth microdilution method; type: functional
Procedure, shortened: (§2)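 NCCLS broth microdilution in RPMI 1640 buffered with MOPS; starting inoculum 1–5 × 10^3 CFU/mL; plates incubated at 35 °C; MIC read after 48 h.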

[4] = test system: Trichophyton mentagrophytes; assay: Antifungal activity against Trichophyton mentagrophytes after 48 hrs by broth microdilution method; type: functional; procedure, shortened: as §2
Cryptococcus neoformans = assay: Antifungal activity against Cryptococcus neoformans after 48 hrs by broth microdilution method; type: functional; procedure, shortened: as §2
Candida albicans = assay: Antifungal activity against Candida albicans after 48 hrs by broth microdilution method; type: functional; procedure, shortened: as §2
Candida parapsilosis = assay: Antifungal activity against Candida parapsilosis ATCC 22019 after 48 hrs by broth microdilution method; type: functional; settings: Lodderomyces parapsilosis, ATCC 22019, 48 h; procedure, shortened: as §2
Trichomonas vaginalis [5] = assay: Potency index, ratio of metronidazole MIC to compound MIC for metronidazole-resistant trophozoite stage of Trichomonas vaginalis ATCC 50143; type: functional

Compound	MIC (Trichomonas vaginalis [2]) [µM]	MIC (Trichomonas vaginalis [3]) [µM]	MIC (Sporothrix schenckii) [µM]	MIC [4] [µM]	MIC (Cryptococcus neoformans) [µM]	MIC (Candida albicans) [µM]	MIC (Candida parapsilosis) [µM]	MEC [1] [%]	Ratio (Trichomonas vaginalis [5])
CCCCN1CCN(C(=S)SCCCSC(=S)N2CCN(CCCC)CC2)CC1	–	–	–	–	–	–	–	0.5	–
C=CCN1CCN(C(=S)SCCC)CC1	–	–	–	–	–	–	–	>1	–
C=CCN1CCN(C(=S)SCCCCCC)CC1	–	–	–	–	–	–	–	>1	–
CCCCCCSC(=S)N1CCN(CCCC#N)CC1	–	–	–	–	–	–	–	>1	–
CCCCCCCCCCCCCCCCN1CCN(C(=S)SSC(=S)N2CCN(CCCCCCCCCCCCCCCC)CC2)CC1	> 129	> 129	16.2 (≈ 12.5 µg/mL)	16.2 (≈ 12.5 µg/mL)	64.8 (≈ 50 µg/mL)	64.8 (≈ 50 µg/mL)	> 64.8	1	–
S=C(SSC(=S)N1CCCCCC1)N1CCCCCC1	35.8 (≈ 12.5 µg/mL)	286 (≈ 99.7 µg/mL)	17.9 (≈ 6.24 µg/mL)	17.9 (≈ 6.24 µg/mL)	4.4 (≈ 1.53 µg/mL)	8.9 (≈ 3.1 µg/mL)	143 (≈ 49.9 µg/mL)	>1	4
S=C(SSC(=S)N1CCOCC1)N1CCOCC1	9.6 (≈ 3.12 µg/mL)	9.6 (≈ 3.12 µg/mL)	76.9 (≈ 25 µg/mL)	38.4 (≈ 12.5 µg/mL)	38.4 (≈ 12.5 µg/mL)	76.9 (≈ 25 µg/mL)	76.9 (≈ 25 µg/mL)	0.1	16
C=CCN1CCN(C(=S)SCCSC(=S)N2CCN(CC=C)CC2)CC1	–	–	–	–	–	–	–	0.5	–
CCCSC(=S)N1CCN(CCCC#N)CC1	–	–	–	–	–	–	–	>1	–
S=C(SSC(=S)N1CCCC1)N1CCCC1 [BIS(PYRROLIDINYLTHIOCARBONYL)DISULFIDE]	10.6 (≈ 3.1 µg/mL)	10.6 (≈ 3.1 µg/mL)	21.3 (≈ 6.23 µg/mL)	10.6 (≈ 3.1 µg/mL)	2.6 (≈ 0.761 µg/mL)	10.6 (≈ 3.1 µg/mL)	21.3 (≈ 6.23 µg/mL)	1	16
CN1CCN(C(=S)SCCCSC(=S)N2CCN(C)CC2)CC1	–	–	–	–	–	–	–	0.5	–
S=C(SSC(=S)N1CCCCC1)N1CCCCC1 [BIS(PIPERIDINYLTHIOCARBONYL)DISULFIDE]	155 (≈ 49.7 µg/mL)	155 (≈ 49.7 µg/mL)	38.9 (≈ 12.5 µg/mL)	19.4 (≈ 6.22 µg/mL)	2.4 (≈ 0.769 µg/mL)	9.7 (≈ 3.11 µg/mL)	38.9 (≈ 12.5 µg/mL)	1	–

Second part, led by results:

MIC (Trichomonas vaginalis [2]) [µM]	MIC (Trichomonas vaginalis [3]) [µM]	MIC (Sporothrix schenckii) [µM]	MIC [4] [µM]	MIC (Cryptococcus neoformans) [µM]	MIC (Candida albicans) [µM]	MIC (Candida parapsilosis) [µM]	Compound	MEC [1] [%]	Ratio (Trichomonas vaginalis [5])
> 169	> 169	84.6 (≈ 50 µg/mL)	84.6 (≈ 50 µg/mL)	84.6 (≈ 50 µg/mL)	84.6 (≈ 50 µg/mL)	84.6 (≈ 50 µg/mL)	S=C(SSC(=S)N1CCN(C23CC4CC(CC(C4)C2)C3)CC1)N1CCN(C23CC4CC(CC(C4)C2)C3)CC1	1	–
> 191	> 191	> 95.6	95.6 (≈ 50 µg/mL)	> 95.6	95.6 (≈ 50 µg/mL)	> 95.6	CC(C)COC(=O)N1CCN(C(=S)SSC(=S)N2CCN(C(=O)OCC(C)C)CC2)CC1	>1	–
> 142	> 142	> 71.3	71.3 (≈ 50 µg/mL)	> 71.3	35.6 (≈ 24.9 µg/mL)	> 71.3	O=[N+]([O-])c1ccc(N2CCN(C(=S)SSC(=S)N3CCN(c4ccc([N+](=O)[O-])cc4C(F)(F)F)CC3)CC2)c(C(F)(F)F)c1	0.1	–
> 153	> 153	76.5 (≈ 48.3 µg/mL)	76.5 (≈ 48.3 µg/mL)	> 76.5	> 76.5	> 76.5	Cc1ccc(S(=O)(=O)N2CCN(C(=S)SSC(=S)N3CCN(S(=O)(=O)c4ccc(C)cc4)CC3)CC2)cc1	>1	–
> 143	89.4 (≈ 62.5 µg/mL)	35.7 (≈ 25 µg/mL)	> 71.5	35.7 (≈ 25 µg/mL)	35.7 (≈ 25 µg/mL)	> 71.5	CCCCCCCCSC(=S)N1CCN(C(=S)SSC(=S)N2CCN(C(=S)SCCCCCCCC)CC2)CC1	1	–
> 142	> 142	> 71.3	> 71.3	> 71.3	> 71.3	> 71.3	S=C(SCCN1CCOCC1)N1CCN(C(=S)SSC(=S)N2CCN(C(=S)SCCN3CCOCC3)CC2)CC1	0.5	–
> 149	> 149	74.5 (≈ 50 µg/mL)	> 74.5	74.5 (≈ 50 µg/mL)	> 74.5	74.5 (≈ 50 µg/mL)	CCCCCCCSC(=S)N1CCN(C(=S)SSC(=S)N2CCN(C(=S)SCCCCCCC)CC2)CC1	>1	–
> 188	> 188	> 94.1	> 94.1	> 94.1	94.1 (≈ 49.9 µg/mL)	> 94.1	O=C(c1ccccc1)N1CCN(C(=S)SSC(=S)N2CCN(C(=O)c3ccccc3)CC2)CC1	0.5	–
> 155	> 155	77.7 (≈ 50 µg/mL)	> 77.7	38.8 (≈ 25 µg/mL)	77.7 (≈ 50 µg/mL)	77.7 (≈ 50 µg/mL)	CCCCCCSC(=S)N1CCN(C(=S)SSC(=S)N2CCN(C(=S)SCCCCCC)CC2)CC1	1	–
> 208	104 (≈ 49.8 µg/mL)	104 (≈ 49.8 µg/mL)	104 (≈ 49.8 µg/mL)	104 (≈ 49.8 µg/mL)	> 104	> 104	S=C(SSC(=S)N1CCN(c2ncccn2)CC1)N1CCN(c2ncccn2)CC1	1	–
